Results published in ChEMBL document CHEMBL1124984, “Benzophenone dicarboxylic acid antagonists of leukotriene B4. 2. Structure-activity relationships of the lipophilic side chain” (J Med Chem, 1990).

Each compound was assayed against T1, Leukotriene B4 receptor (Homo sapiens) (UniProt Q9NPC1+Q15722) (assay: Antagonistic activity against Leukotriene B4 receptor by using [3H]- LTB4 as a radioligand at a concentration of 10e-8 M).
Assay type: functional
Procedure, shortened: (§1)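 Neutrophil suspensions (≥90% neutrophils, ≥90% viable) at 2 × 10^7 cells/mL in Hanks' balanced salt solution with 0.1% ovalbumin. Cells were incubated 10 min at 4 °C with compound in DMSO and [3H]LTB4 added as a 2.65 nM solution. Cells were spun 2 min through dibutyl/dinonyl phthalate (7:2) and the pellet counted by scintillation. Nonspecific binding was measured with >2000-fold excess unlabeled ligand. Results are % inhibition of specific binding, mean of ≥3 replicates.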

T1 sequence (Q15722 whole entry, looked up): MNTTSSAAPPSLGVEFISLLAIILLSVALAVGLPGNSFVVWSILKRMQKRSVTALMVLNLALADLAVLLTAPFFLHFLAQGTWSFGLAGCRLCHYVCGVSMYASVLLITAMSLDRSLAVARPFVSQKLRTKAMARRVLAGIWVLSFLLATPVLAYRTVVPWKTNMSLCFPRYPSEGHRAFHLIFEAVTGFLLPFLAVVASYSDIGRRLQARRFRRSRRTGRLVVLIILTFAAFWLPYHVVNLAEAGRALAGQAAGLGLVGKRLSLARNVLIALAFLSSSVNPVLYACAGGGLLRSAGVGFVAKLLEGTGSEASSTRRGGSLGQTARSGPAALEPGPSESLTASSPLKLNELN
T1 sequence (Q9NPC1 whole entry, looked up): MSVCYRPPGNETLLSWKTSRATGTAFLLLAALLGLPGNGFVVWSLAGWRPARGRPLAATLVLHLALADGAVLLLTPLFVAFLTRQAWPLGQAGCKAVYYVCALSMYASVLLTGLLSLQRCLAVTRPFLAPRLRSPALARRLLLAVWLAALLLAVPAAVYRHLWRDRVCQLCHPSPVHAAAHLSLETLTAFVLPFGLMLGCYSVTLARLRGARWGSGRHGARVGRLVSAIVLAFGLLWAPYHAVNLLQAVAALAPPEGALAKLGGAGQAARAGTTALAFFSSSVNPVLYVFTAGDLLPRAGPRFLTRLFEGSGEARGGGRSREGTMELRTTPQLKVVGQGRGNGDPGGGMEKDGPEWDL

Row | SMILES | inhibition [%]
1 | O=C(O)CCc1cc(C(=O)c2cccc(C(=O)O)c2)ccc1OCCCCCCc1ccc(O)cc1 | 6
2 | O=C(O)CCc1cc(C(=O)c2cccc(C(=O)O)c2)ccc1OCCCCCCCCCCc1ccccc1 | 0
3 | COc1ccc(C#CCCCCOc2ccc(C(=O)c3cccc(C(=O)O)c3)cc2CCC(=O)O)cc1 | 9
4 | O=C(O)CCc1cc(C(=O)c2cccc(C(=O)O)c2)ccc1OCCCCCCc1ccc(Cl)cc1 | 15
5 | O=C(O)CCc1cc(C(=O)c2cccc(C(=O)O)c2)ccc1OCCCCCCc1ccc(F)cc1 | 6
6 | CC(=O)c1ccc(CCCCCCOc2ccc(C(=O)c3cccc(C(=O)O)c3)cc2CCC(=O)O)cc1 | 11
7 | COc1ccccc1CCCCCCOc1ccc(C(=O)c2cccc(C(=O)O)c2)cc1CCC(=O)O | 5
8 | COc1ccc(CCCCCCOc2ccc(C(=O)c3cccc(C(=O)O)c3)cc2CCC(=O)O)cc1 | 18

Other lines, results leading:

Row | inhibition [%] | SMILES
9 | 3 | O=C(O)CCc1cc(C(=O)c2cccc(C(=O)O)c2)ccc1OCCCC/C=C/c1ccccc1
10 | 36 | C[S+]([O-])c1ccc(/C=C/CCCCOc2ccc(C(=O)c3cccc(C(=O)O)c3)cc2CCC(=O)O)cc1 (stereo not given)
11 | 31 | CS(=O)(=O)c1ccc(/C=C/CCCCOc2ccc(C(=O)c3cccc(C(=O)O)c3)cc2CCC(=O)O)cc1
12 | 0 | COc1ccc(/C=C\CCCCOc2ccc(C(=O)c3cccc(C(=O)O)c3)cc2CCC(=O)O)cc1
13 | 24 | Cc1ccc(/C=C/CCCCOc2ccc(C(=O)c3cccc(C(=O)O)c3)cc2CCC(=O)O)cc1
14 | 20 | COc1ccc(/C=C/CCCCOc2ccc(C(=O)c3cccc(C(=O)O)c3)cc2CCC(=O)O)c(OC)c1
15 | 25 | COc1ccccc1/C=C/CCCCOc1ccc(C(=O)c2cccc(C(=O)O)c2)cc1CCC(=O)O
16 | 13 | COc1cccc(/C=C/CCCCOc2ccc(C(=O)c3cccc(C(=O)O)c3)cc2CCC(=O)O)c1
17 | 40 | COc1ccc(/C=C/CCCCOc2ccc(C(=O)c3cccc(C(=O)O)c3)cc2CCC(=O)O)cc1

The compounds below were run against T1, Leukotriene B4 receptor (Homo sapiens) (assay: Antagonistic activity against Leukotriene B4 receptor by using [3H]- LTB4 as a radioligand at a concentration of 10e-6 M).
Assay type: functional
Procedure, shortened: as §1

Row | SMILES | inhibition [%]
18 | O=C(O)CCc1cc(C(=O)c2cccc(C(=O)O)c2)ccc1OCCCCCCc1ccc(O)cc1 | 90
19 | COc1ccc(C#CCCCCOc2ccc(C(=O)c3cccc(C(=O)O)c3)cc2CCC(=O)O)cc1 | 90
20 | O=C(O)CCc1cc(C(=O)c2cccc(C(=O)O)c2)ccc1OCCCCCCc1ccc(Cl)cc1 | 93
21 | O=C(O)CCc1cc(C(=O)c2cccc(C(=O)O)c2)ccc1OCCCCCCc1ccc(F)cc1 | 77
22 | CC(=O)c1ccc(CCCCCCOc2ccc(C(=O)c3cccc(C(=O)O)c3)cc2CCC(=O)O)cc1 | 90
23 | COc1ccccc1CCCCCCOc1ccc(C(=O)c2cccc(C(=O)O)c2)cc1CCC(=O)O | 91
24 | COc1ccc(CCCCCCOc2ccc(C(=O)c3cccc(C(=O)O)c3)cc2CCC(=O)O)cc1 | 96

The next lines start with the values.

Row | inhibition [%] | SMILES
25 | 92 | O=C(O)CCc1cc(C(=O)c2cccc(C(=O)O)c2)ccc1OCCCC/C=C/c1ccccc1
26 | 95 | C[S+]([O-])c1ccc(/C=C/CCCCOc2ccc(C(=O)c3cccc(C(=O)O)c3)cc2CCC(=O)O)cc1 (stereo not given)
27 | 89 | CS(=O)(=O)c1ccc(/C=C/CCCCOc2ccc(C(=O)c3cccc(C(=O)O)c3)cc2CCC(=O)O)cc1
28 | 76 | COc1ccc(/C=C\CCCCOc2ccc(C(=O)c3cccc(C(=O)O)c3)cc2CCC(=O)O)cc1
29 | 96 | Cc1ccc(/C=C/CCCCOc2ccc(C(=O)c3cccc(C(=O)O)c3)cc2CCC(=O)O)cc1
30 | 96 | COc1ccc(/C=C/CCCCOc2ccc(C(=O)c3cccc(C(=O)O)c3)cc2CCC(=O)O)c(OC)c1
31 | 100 | COc1ccccc1/C=C/CCCCOc1ccc(C(=O)c2cccc(C(=O)O)c2)cc1CCC(=O)O
32 | 91 | COc1cccc(/C=C/CCCCOc2ccc(C(=O)c3cccc(C(=O)O)c3)cc2CCC(=O)O)c1
33 | 95 | COc1ccc(/C=C/CCCCOc2ccc(C(=O)c3cccc(C(=O)O)c3)cc2CCC(=O)O)cc1

These compounds were tested against T1, Leukotriene B4 receptor (Homo sapiens) (assay: Antagonistic activity against Leukotriene B4 receptor by using [3H]- LTB4 as a radioligand at a concentration of 10e-5 M).
Assay type: functional
Procedure, shortened: as §1

Row | SMILES | inhibition [%]
34 | O=C(O)CCc1cc(C(=O)c2cccc(C(=O)O)c2)ccc1OCCCCCCc1ccc(O)cc1 | 100
35 | COc1ccc(C#CCCCCOc2ccc(C(=O)c3cccc(C(=O)O)c3)cc2CCC(=O)O)cc1 | 100
36 | O=C(O)CCc1cc(C(=O)c2cccc(C(=O)O)c2)ccc1OCCCCCCc1ccc(Cl)cc1 | 100
37 | O=C(O)CCc1cc(C(=O)c2cccc(C(=O)O)c2)ccc1OCCCCCCc1ccc(F)cc1 | 100
38 | COc1ccccc1CCCCCCOc1ccc(C(=O)c2cccc(C(=O)O)c2)cc1CCC(=O)O | 100
39 | COc1ccc(CCCCCCOc2ccc(C(=O)c3cccc(C(=O)O)c3)cc2CCC(=O)O)cc1 | 100

More lines, now with the values ahead:

Row | inhibition [%] | SMILES
40 | 100 | O=C(O)CCc1cc(C(=O)c2cccc(C(=O)O)c2)ccc1OCCCC/C=C/c1ccccc1
41 | 99 | C[S+]([O-])c1ccc(/C=C/CCCCOc2ccc(C(=O)c3cccc(C(=O)O)c3)cc2CCC(=O)O)cc1 (stereo not given)
42 | 98 | CS(=O)(=O)c1ccc(/C=C/CCCCOc2ccc(C(=O)c3cccc(C(=O)O)c3)cc2CCC(=O)O)cc1
43 | 90 | COc1ccc(/C=C\CCCCOc2ccc(C(=O)c3cccc(C(=O)O)c3)cc2CCC(=O)O)cc1
44 | 100 | COc1ccc(/C=C/CCCCOc2ccc(C(=O)c3cccc(C(=O)O)c3)cc2CCC(=O)O)c(OC)c1
45 | 100 | COc1ccccc1/C=C/CCCCOc1ccc(C(=O)c2cccc(C(=O)O)c2)cc1CCC(=O)O
46 | 99 | COc1cccc(/C=C/CCCCOc2ccc(C(=O)c3cccc(C(=O)O)c3)cc2CCC(=O)O)c1
47 | 100 | COc1ccc(/C=C/CCCCOc2ccc(C(=O)c3cccc(C(=O)O)c3)cc2CCC(=O)O)cc1

Each compound was assayed against T1, Leukotriene B4 receptor (Homo sapiens) (assay: Antagonistic activity against Leukotriene B4 receptor by using [3H]- LTB4 as a radioligand at a concentration of 10e-7 M).
Assay type: functional
Procedure, shortened: as §1

Row | SMILES | inhibition [%]
48 | O=C(O)CCc1cc(C(=O)c2cccc(C(=O)O)c2)ccc1OCCCCCCc1ccc(O)cc1 | 43
49 | O=C(O)CCc1cc(C(=O)c2cccc(C(=O)O)c2)ccc1OCCCCCCCCCCc1ccccc1 | 28
50 | COc1ccc(C#CCCCCOc2ccc(C(=O)c3cccc(C(=O)O)c3)cc2CCC(=O)O)cc1 | 45
51 | O=C(O)CCc1cc(C(=O)c2cccc(C(=O)O)c2)ccc1OCCCCCCc1ccc(Cl)cc1 | 42
52 | O=C(O)CCc1cc(C(=O)c2cccc(C(=O)O)c2)ccc1OCCCCCCc1ccc(F)cc1 | 22
53 | CC(=O)c1ccc(CCCCCCOc2ccc(C(=O)c3cccc(C(=O)O)c3)cc2CCC(=O)O)cc1 | 46
54 | COc1ccccc1CCCCCCOc1ccc(C(=O)c2cccc(C(=O)O)c2)cc1CCC(=O)O | 3
55 | COc1ccc(CCCCCCOc2ccc(C(=O)c3cccc(C(=O)O)c3)cc2CCC(=O)O)cc1 | 68

Now from value to compound:

Row | inhibition [%] | SMILES
56 | 34 | O=C(O)CCc1cc(C(=O)c2cccc(C(=O)O)c2)ccc1OCCCC/C=C/c1ccccc1
57 | 86 | C[S+]([O-])c1ccc(/C=C/CCCCOc2ccc(C(=O)c3cccc(C(=O)O)c3)cc2CCC(=O)O)cc1 (stereo not given)
58 | 60 | CS(=O)(=O)c1ccc(/C=C/CCCCOc2ccc(C(=O)c3cccc(C(=O)O)c3)cc2CCC(=O)O)cc1
59 | 31 | COc1ccc(/C=C\CCCCOc2ccc(C(=O)c3cccc(C(=O)O)c3)cc2CCC(=O)O)cc1
60 | 73 | Cc1ccc(/C=C/CCCCOc2ccc(C(=O)c3cccc(C(=O)O)c3)cc2CCC(=O)O)cc1
61 | 66 | COc1ccc(/C=C/CCCCOc2ccc(C(=O)c3cccc(C(=O)O)c3)cc2CCC(=O)O)c(OC)c1
62 | 88 | COc1ccccc1/C=C/CCCCOc1ccc(C(=O)c2cccc(C(=O)O)c2)cc1CCC(=O)O
63 | 49 | COc1cccc(/C=C/CCCCOc2ccc(C(=O)c3cccc(C(=O)O)c3)cc2CCC(=O)O)c1
64 | 88 | COc1ccc(/C=C/CCCCOc2ccc(C(=O)c3cccc(C(=O)O)c3)cc2CCC(=O)O)cc1

What follows are compounds tested against Leukotriene B4 receptor 1 (Homo sapiens, UniProt Q15722) (assay: Inhibition of specific binding of [3H]LTB4 to Leukotriene B4 receptor in human neutrophils).
Chain of Leukotriene B4 receptor 1 (Q15722 whole entry): as the sequence (Q15722 whole entry, looked up) above

Row | IC50 [µM] | SMILES
65 | 0.0132 | COc1ccc(/C=C/CCCCOc2ccc(C(=O)c3cccc(C(=O)O)c3)cc2CCC(=O)O)cc1
